Test results from ChEMBL document CHEMBL5550118, “Human mitochondrial glutathione transferases: Kinetic parameters and accommodation of a mitochondria-targeting group in substrates” (Bioorg Med Chem, 2024).

How the values were obtained:
[1] = GSH reactivity in […] at 30 degreeC assessed as second-order reaction rate constant; format: ADME; details: buffer
[2] = substrate: COC(=O)c1ccc(Cl)c([N+](=O)[O-])c1; experiment: (§1) Substrate activity at N-terminal His6 tagged human GSTA4-4 expressed in Escherichia coli BL21(DE3) assessed as Kcat/Km at pH 8 at 30 degreeC by Lineweaver-Burk plot analysis
Outline: (§2)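 N-terminal His6/TEV-tagged enzyme was expressed in E. coli BL21(DE3) by IPTG induction at 15 °C and purified on Ni-NTA. Assays used 0.1 M HEPES-HCl pH 8, 30°C, with GSH fixed at 10 mM and substrate varied from 0.0625 to 2 mM. Conjugate formation was read by UV absorbance, and initial rates were measured in triplicate after subtracting the background rate. Constants came from a double-reciprocal Lineweaver-Burk fit.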

[3] = substrate: COC(=O)c1cc([N+](=O)O)ccc1Cl; experiment: as §1; outline: as §2
[4] = substrate: O=C(NCCCCC[P+](c1ccccc1)(c1ccccc1)c1ccccc1)c1ccc(Cl)c([N+](=O)[O-])c1; experiment: as §1; outline: as §2
[5] = substrate: O=[N+]([O-])c1ccc(Cl)c([N+](=O)[O-])c1; experiment: Substrate activity at N-terminal His6 tagged human GSTA4-4 expressed in Escherichia coli BL21(DE3) assessed as Km at pH 6.5 at 30 degreeC by Michaelis-Menten analysis
Outline: (§3)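 N-terminal His6/TEV-tagged human enzyme, expressed in E. coli BL21(DE3) and Ni-NTA purified. Run in 0.1 M sodium phosphate, pH 6.5, 30 °C. CDNB was varied with GSH fixed at 10 mM, or GSH was varied with CDNB fixed at 1 mM (GSH constants apparent). Conjugate formation read at 340 nm as initial rates over ≥1 min, in triplicate. A single background rate was subtracted, then fitted to Michaelis–Menten by non-linear regression.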

[6] = substrate: COC(=O)c1cc([N+](=O)O)ccc1Cl; experiment: Substrate activity at N-terminal His6 tagged human GSTA4-4 expressed in Escherichia coli BL21(DE3) assessed as catalytic constant at pH 8 at 30 degreeC by Lineweaver-Burk plot analysis; outline: as §2
[7] = substrate: O=[N+]([O-])c1ccc(Cl)c([N+](=O)[O-])c1; experiment: Substrate activity at N-terminal His6 tagged human GSTA4-4 expressed in Escherichia coli BL21(DE3) assessed as catalytic constant at pH 6.5 at 30 degreeC by Michaelis-Menten analysis; outline: as §3
[8] = substrate: O=[N+]([O-])c1ccc(Cl)c([N+](=O)[O-])c1; experiment: Substrate activity at N-terminal His6 tagged human GSTA4-4 expressed in Escherichia coli BL21(DE3) assessed as Km at pH 8 at 30 degreeC by Michaelis-Menten analysis
Outline: (§4)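 His6/TEV-tagged human GST was expressed in E. coli BL21(DE3) and purified on Ni-NTA. Assays used 0.1 M HEPES-HCl, pH 8, 30 °C. One substrate was varied: CDNB or chloronitrobenzene derivatives (derivatives 0.0625–2 mM) with 10 mM GSH, or GSH with 1 mM CDNB. Initial conjugate-formation rates were read at substrate-specific wavelengths, in triplicate. Triplicate background rates were subtracted. Enzyme amount was adjusted as needed. Fit by Michaelis–Menten non-linear regression or Lineweaver–Burk.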

[9] = substrate: O=[N+]([O-])c1ccc(Cl)c([N+](=O)[O-])c1; experiment: Substrate activity at N-terminal His6 tagged human GSTA4-4 expressed in Escherichia coli BL21(DE3) assessed as Kcat/Km at pH 6.5 at 30 degreeC by Michaelis-Menten analysis; outline: as §3
[10] = substrate: O=[N+]([O-])c1ccc(Cl)c([N+](=O)[O-])c1; experiment: (§5) Substrate activity at N-terminal His6 tagged human GSTA4-4 expressed in Escherichia coli BL21(DE3) assessed as Kcat/Km at pH 8 at 30 degreeC by Michaelis-Menten analysis; outline: as §4
[11] = substrate: O=[N+]([O-])c1cc([N+](=O)[O-])c(NCCCC[P+](c2ccccc2)(c2ccccc2)c2ccccc2)cc1Cl; experiment: as §5; outline: as §4
[12] = substrate: O=[N+]([O-])c1ccc(Cl)c([N+](=O)[O-])c1; experiment: Substrate activity at N-terminal His6 tagged human GSTA4-4 expressed in Escherichia coli BL21(DE3) assessed as catalytic constant at pH 8 at 30 degreeC by Michaelis-Menten analysis; outline: as §4
[13] = substrate: O=[N+]([O-])c1ccc(Cl)c([N+](=O)[O-])c1; experiment: Substrate activity at N-terminal His6 tagged human GSTA1-1 expressed in Escherichia coli BL21(DE3) assessed as Kcat/Km at pH 6.5 at 30 degreeC by Michaelis-Menten analysis; outline: as §3
[14] = substrate: O=[N+]([O-])c1ccc(Cl)c([N+](=O)[O-])c1; experiment: (§6) Substrate activity at N-terminal His6 tagged human GSTA1-1 expressed in Escherichia coli BL21(DE3) assessed as Kcat/Km at pH 8 at 30 degreeC by Michaelis-Menten analysis; outline: as §4
[15] = substrate: O=[N+]([O-])c1cc([N+](=O)[O-])c(NCCCC[P+](c2ccccc2)(c2ccccc2)c2ccccc2)cc1Cl; experiment: as §6; outline: as §4
[16] = substrate: O=[N+]([O-])c1ccc(Cl)c([N+](=O)[O-])c1; experiment: Substrate activity at N-terminal His6 tagged human GSTA1-1 expressed in Escherichia coli BL21(DE3) assessed as catalytic constant at pH 8 at 30 degreeC by Michaelis-Menten analysis; outline: as §4
[17] = substrate: O=[N+]([O-])c1ccc(Cl)c([N+](=O)[O-])c1; experiment: Substrate activity at N-terminal His6 tagged human GSTA1-1 expressed in Escherichia coli BL21(DE3) assessed as catalytic constant at pH 6.5 at 30 degreeC by Michaelis-Menten analysis; outline: as §3
[18] = substrate: O=[N+]([O-])c1ccc(Cl)c([N+](=O)[O-])c1; experiment: Substrate activity at N-terminal His6 tagged human GSTA1-1 expressed in Escherichia coli BL21(DE3) assessed as Km at pH 6.5 at 30 degreeC by Michaelis-Menten analysis; outline: as §3
[19] = substrate: COC(=O)c1ccc(Cl)c([N+](=O)[O-])c1; experiment: (§7) Substrate activity at N-terminal His6 tagged human GSTA1-1 expressed in Escherichia coli BL21(DE3) assessed as Kcat/Km at pH 8 at 30 degreeC by Lineweaver-Burk plot analysis; outline: as §2
[20] = substrate: COC(=O)c1cc([N+](=O)O)ccc1Cl; experiment: as §7; outline: as §2
[21] = substrate: O=C(NCCCCC[P+](c1ccccc1)(c1ccccc1)c1ccccc1)c1ccc(Cl)c([N+](=O)[O-])c1; experiment: as §7; outline: as §2
[22] = substrate: O=C(NCCCCC[P+](c1ccccc1)(c1ccccc1)c1ccccc1)c1cc([N+](=O)O)ccc1Cl; experiment: as §7; outline: as §2
[23] = substrate: O=[N+]([O-])c1ccc(Cl)c([N+](=O)[O-])c1; experiment: Substrate activity at N-terminal His6 tagged human GSTA1-1 expressed in Escherichia coli BL21(DE3) assessed as Km at pH 8 at 30 degreeC by Michaelis-Menten analysis; outline: as §4
[24] = substrate: O=C(NCCCCC[P+](c1ccccc1)(c1ccccc1)c1ccccc1)c1cc([N+](=O)O)ccc1Cl; experiment: Substrate activity at N-terminal His6 tagged human GSTA1-1 expressed in Escherichia coli BL21(DE3) assessed as catalytic constant at pH 8 at 30 degreeC by Lineweaver-Burk plot analysis
Outline: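 Assayed in 0.1 M HEPES-HCl pH 8 at 30°C. GSH fixed at 10 mM and chloronitrobenzene substrate varied 0.0625–2 mM. Initial rate of GS-conjugate formation read by UV absorbance at a substrate-specific wavelength. Background chemical rate (triplicate) subtracted. Triplicate rates, kcat from best-line fit of double-reciprocal plot.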

[25] = substrate: COC(=O)c1ccc(Cl)c([N+](=O)[O-])c1; experiment: (§8) Substrate activity at N-terminal His6 tagged human GSTK1-1 expressed in Escherichia coli BL21(DE3) assessed as Kcat/Km at pH 8 at 30 degreeC by Lineweaver-Burk plot analysis; outline: as §2
[26] = substrate: COC(=O)c1cc([N+](=O)O)ccc1Cl; experiment: as §8; outline: as §2
[27] = substrate: O=[N+]([O-])c1ccc(Cl)c([N+](=O)[O-])c1; experiment: Substrate activity at N-terminal His6 tagged human GSTK1-1 expressed in Escherichia coli BL21(DE3) assessed as catalytic constant at pH 8 at 30 degreeC by Michaelis-Menten analysis; outline: as §4
[28] = substrate: COC(=O)c1cc([N+](=O)O)ccc1Cl; experiment: Substrate activity at N-terminal His6 tagged human GSTK1-1 expressed in Escherichia coli BL21(DE3) assessed as catalytic constant at pH 8 at 30 degreeC by Lineweaver-Burk plot analysis; outline: as §2
[29] = substrate: O=[N+]([O-])c1ccc(Cl)c([N+](=O)[O-])c1; experiment: Substrate activity at N-terminal His6 tagged human GSTK1-1 expressed in Escherichia coli BL21(DE3) assessed as Km at pH 8 at 30 degreeC by Michaelis-Menten analysis; outline: as §4
[30] = substrate: O=[N+]([O-])c1ccc(Cl)c([N+](=O)[O-])c1; experiment: (§9) Substrate activity at N-terminal His6 tagged human GSTK1-1 expressed in Escherichia coli BL21(DE3) assessed as Kcat/Km at pH 8 at 30 degreeC by Michaelis-Menten analysis; outline: as §4
[31] = substrate: O=[N+]([O-])c1cc([N+](=O)[O-])c(NCCCC[P+](c2ccccc2)(c2ccccc2)c2ccccc2)cc1Cl; experiment: as §9; outline: as §4

Molecule: O=[N+]([O-])c1cc([N+](=O)[O-])c(NCCCC[P+](c2ccccc2)(c2ccccc2)c2ccccc2)cc1Cl
- K [1]: 1.5 10^-5/mM/s

Molecule: COC(=O)c1ccc(Cl)c([N+](=O)[O-])c1
- K [1]: 2.92 10^-6/mM/s

Molecule: O=[N+]([O-])c1ccc(Cl)c([N+](=O)[O-])c1 [DINITROCHLOROBENZENE]
- K [1]: 5.05 10^-5/mM/s

B1: Glutathione S-transferase A4 (Homo sapiens), O15217 (protein)
chain: MAARPKLHYPNGRGRMESVRWVLAAAGVEFDEEFLETKEQLYKLQDGNHLLFQQVPMVEIDGMKLVQTRSILHYIADKHNLFGKNLKERTLIDMYVEGTLDLLELLIMHPFLKPDDQQKEVVNMAQKAIIRYFPVFEKILRGHGQSFLVGNQLSLADVILLQTILALEEKIPNILSAFPFLQEYTVKLSNIPTIKRFLEPGSKKKPPPDEIYVRTVYNIFRP
- kcat/Km [2]: 146 M⁻¹ s⁻¹
- kcat/Km [3]: 5.91 10^-2/mM/s
- kcat/Km [4]: 2570 M⁻¹ s⁻¹
- Km [5]: 5200 µM
- kcat [6]: 5.61 10^-2/s
- kcat [7]: 14.9 s⁻¹
- Km [8]: 253 µM
- kcat/Km [9]: 2930 M⁻¹ s⁻¹
- kcat/Km [10]: 19500 M⁻¹ s⁻¹
- kcat/Km [11]: 32200 M⁻¹ s⁻¹
- kcat [12]: 4.94 s⁻¹

B2: Glutathione S-transferase A1 (Homo sapiens), P08263 (protein)
chain: MAEKPKLHYFNARGRMESTRWLLAAAGVEFEEKFIKSAEDLDKLRNDGYLMFQQVPMVEIDGMKLVQTRAILNYIASKYNLYGKDIKERALIDMYIEGIADLGEMILLLPVCPPEEKDAKLALIKEKIKNRYFPAFEKVLKSHGQDYLVGNKLSRADIHLVELLYYVEELDSSLISSFPLLKALKTRISNLPTVKKFLQPGSPRKPPMDEKSLEEARKIFRF
- kcat/Km [13]: 71900 M⁻¹ s⁻¹
- kcat/Km [14]: 353000 M⁻¹ s⁻¹
- kcat/Km [15]: 101000 M⁻¹ s⁻¹
- kcat [16]: 45.3 s⁻¹
- kcat [17]: 35.4 s⁻¹
- Km [18]: 492 µM
- kcat/Km [19]: 4320 M⁻¹ s⁻¹
- kcat/Km [20]: 1380 M⁻¹ s⁻¹
- kcat/Km [21]: 21600 M⁻¹ s⁻¹
- kcat/Km [22]: 6.49 10^-2/mM/s
- Km [23]: 128 µM
- kcat [24]: 4.67 10^-2/s

B3: Glutathione S-transferase kappa 1 (Homo sapiens), Q9Y2Q3 (protein)
chain: MGPLPRTVELFYDVLSPYSWLGFEILCRYQNIWNINLQLRPSLITGIMKDSGNKPPGLLPRKGLYMANDLKLLRHHLQIPIHFPKDFLSVMLEKGSLSAMRFLTAVNLEHPEMLEKASRELWMRVWSRNEDITEPQSILAAAEKAGMSAEQAQGLLEKIATPKVKNQLKETTEAACRYGAFGLPITVAHVDGQTHMLFGSDRMELLAHLLGEKWMGPIPPAVNARL
- kcat/Km [25]: 351 M⁻¹ s⁻¹
- kcat/Km [26]: 6.13 10^-2/mM/s
- kcat [27]: 14.6 s⁻¹
- kcat [28]: 9.45 10^-2/s
- Km [29]: 1900 µM
- kcat/Km [30]: 7670 M⁻¹ s⁻¹
- kcat/Km [31]: 287 M⁻¹ s⁻¹
